Source: ChEMBL document CHEMBL2424556, “Hybrid benzofuran-bisindole derivatives: new prototypes with promising anti-hyperlipidemic activities” (2013)
The source made the active and inactive calls. No cut-off for these calls is given here.

What was measured:
[1] = test system: Rattus norvegicus; experiment: Antihyperlipidemic activity in Charles-Foster rat assessed as reversal of triton-induced increase in plasma phospholipid level at 100 mg/kg, po after 18 hrs relative to control; type: functional
How it was run: (§1)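 Male adult Charles Foster rats (200-225 g), 6 per group; triton WR-1339 400 mg/kg i.p. plus oral test agent in 0.2% gum acacia suspension, given together, diet withdrawn. After 18 h, retro-orbital EDTA blood was centrifuged 2500 g, 4 °C, 10 min; plasma was diluted 1:3 in saline and TC, PL and TG were assayed enzymatically (mg/dl). Mean ± SD; Student's t-test.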

[2] = test system: Rattus norvegicus; experiment: Antihyperlipidemic activity in Charles-Foster rat assessed as reversal of triton-induced increase in plasma total cholesterol level at 150 mg/kg, po after 18 hrs relative to triton-treated control; type: functional
How it was run: (§2)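 Dose-response in triton WR-1339 (400 mg/kg i.p.) hyperlipidemic male Charles Foster rats given oral agent at 50, 100 or 150 mg/kg in gum acacia suspension for 18 h, 6 rats/group. Plasma TC, PL and TG were measured enzymatically. Pooled data as mean ± SD; triton versus triton-plus-agent groups compared by t-test.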

[3] = test system: Rattus norvegicus; experiment: Antihyperlipidemic activity in Charles-Foster rat assessed as reversal of triton-induced decrease in HDL level at 100 mg/kg, po after 18 hrs; type: functional, organism-based; parameters: dose 100 mg/kg
How it was run: (§3)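 Triton WR-1339 (400 mg/kg i.p.) hyperlipidemic male Charles Foster rats dosed 100 mg/kg p.o. for 18 h, 6/group. Serum was fractionated into VLDL, LDL and HDL by polyanionic precipitation and lipoprotein cholesterol measured. Mean ± SD; Student's t-test against triton group.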

[4] = test system: Rattus norvegicus; experiment: Antihyperlipidemic activity in Charles-Foster rat assessed as post heparin lipolytic activity at 100 mg/kg, po after 18 hrs by spectrophotometric analysis relative to control; type: functional
How it was run: (§4)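 Male adult Charles Foster rats (200-225 g), 6 per group. Triton WR-1339 400 mg/kg i.p.; test agent 100 mg/kg p.o. as gum acacia (0.2% w/v) suspension in water, given simultaneously, diet withdrawn; vehicle to control and triton groups. At 18 h under thiopentone (50 mg/kg), retro-orbital blood collected into EDTA and plasma separated. Post-heparin lipolytic activity read spectrophotometrically as nmol free fatty acid/h/ml plasma; mean ± SD; Student's t-test.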

[5] = Antioxidant activity assessed as inhibition of microsomal lipid peroxidation at 200 ug/mL by spectrophotometric analysis relative to control; type: functional
[6] = test system: Rattus norvegicus; experiment: Antihyperlipidemic activity in Charles-Foster rat assessed as reversal of triton-induced increase in VLDL level at 100 mg/kg, po after 18 hrs; type: functional, organism-based; parameters: dose 100 mg/kg; how it was run: as §3
[7] = test system: Rattus norvegicus; experiment: Antihyperlipidemic activity in Charles-Foster rat assessed as reversal of triton-induced increase in plasma total cholesterol level at 100 mg/kg, po after 18 hrs relative to triton-treated control; type: functional; how it was run: as §1
[8] = test system: Rattus norvegicus; experiment: Antihyperlipidemic activity in triton-induced Charles-Foster rat assessed as increase in plasma lecithin cholesterol acyltransferase activity at 100 mg/kg, po after 18 hrs by colorimetric assay; type: functional, organism-based; parameters: dose 100 mg/kg
[9] = test system: Rattus norvegicus; experiment: Antihyperlipidemic activity in Charles-Foster rat assessed as post heparin lipolytic activity at 100 mg/kg, po after 18 hrs by spectrophotometric analysis relative to triton-treated control; type: functional; how it was run: as §4
[10] = test system: Rattus norvegicus; experiment: Antihyperlipidemic activity in Charles-Foster rat assessed as reversal of triton-induced increase in plasma triglyceride level at 100 mg/kg, po after 18 hrs relative to control; type: functional; how it was run: as §1
[11] = test system: Rattus norvegicus; experiment: Antihyperlipidemic activity in po dosed Charles-Foster rat assessed as reversal of triton-induced increase in plasma phospholipid level after 18 hrs; type: functional, organism-based; how it was run: as §1
[12] = test system: Rattus norvegicus; experiment: Antihyperlipidemic activity in po dosed Charles-Foster rat assessed as reversal of triton-induced increase in plasma total cholesterol level after 18 hrs; type: functional, organism-based; how it was run: as §1
[13] = test system: Rattus norvegicus; experiment: Antihyperlipidemic activity in Charles-Foster rat assessed as reversal of triton-induced increase in plasma phospholipid level at 100 mg/kg, po after 18 hrs relative to triton-treated control; type: functional; how it was run: as §1
[14] = test system: Rattus norvegicus; experiment: Antihyperlipidemic activity in Charles-Foster rat assessed as reversal of triton-induced increase in plasma triglyceride level at 150 mg/kg, po after 18 hrs relative to triton-treated control; type: functional; how it was run: as §2
[15] = test system: Rattus norvegicus; experiment: Antihyperlipidemic activity in Charles-Foster rat assessed as reversal of triton-induced increase in plasma phospholipid level at 50 mg/kg, po after 18 hrs relative to triton-treated control; type: functional; how it was run: as §2
[16] = test system: Rattus norvegicus; experiment: Antihyperlipidemic activity in Charles-Foster rat assessed as reversal of triton-induced increase in plasma triglyceride level at 100 mg/kg, po after 18 hrs relative to triton-treated control; type: functional; how it was run: as §1
[17] = Antioxidant activity assessed as inhibition of hydroxyl radical generation at 200 ug/mL after 90 mins by spectrophotometric analysis relative to control; type: functional
How it was run: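 Hydroxyl radicals were generated non-enzymically from deoxyribose (2.8 mM), FeSO4 (2 mM), sodium ascorbate (2.0 mM) and H2O2 (2.8 mM) in KH2PO4 buffer pH 7.4, 2.5 mL final, with or without agent at 200 µg/ml, for 90 min at 37 °C. MDA was read spectrophotometrically by the thiobarbituric acid method against reference samples and reagent blanks.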

[18] = test system: Rattus norvegicus; experiment: Antihyperlipidemic activity in Charles-Foster rat assessed as reversal of triton-induced increase in LDL level at 100 mg/kg, po after 18 hrs; type: functional, organism-based; parameters: dose 100 mg/kg; how it was run: as §3
[19] = test system: Rattus norvegicus; experiment: Antihyperlipidemic activity in Charles-Foster rat assessed as reversal of triton-induced increase in plasma phospholipid level at 150 mg/kg, po after 18 hrs relative to triton-treated control; type: functional; how it was run: as §2
[20] = test system: Rattus norvegicus; experiment: Antihyperlipidemic activity in Charles-Foster rat assessed as reversal of triton-induced increase in plasma triglyceride level at 50 mg/kg, po after 18 hrs relative to triton-treated control; type: functional; how it was run: as §2
[21] = test system: Rattus norvegicus; experiment: Antihyperlipidemic activity in Charles-Foster rat assessed as reversal of triton-induced increase in plasma total cholesterol level at 50 mg/kg, po after 18 hrs relative to triton-treated control; type: functional; how it was run: as §2
[22] = Antioxidant activity assessed as inhibition of superoxide anion generation at 200 ug/mL after 30 mins by NBT reduction assay relative to control; type: functional
How it was run: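 Superoxide was generated by xanthine, xanthine oxidase (0.04 U) and nitroblue tetrazolium in 100 mM phosphate buffer pH 8.2, with or without agent at 200 µg/ml, for 30 min at 37 °C. Stopped with glacial acetic acid; formazan read at 560 nm, and % inhibition derived using ε 7.2 × 10³ M⁻¹cm⁻¹.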

[23] = test system: Rattus norvegicus; experiment: Antihyperlipidemic activity in Charles-Foster rat assessed as reversal of triton-induced increase in plasma total cholesterol level at 100 mg/kg, po after 18 hrs relative to control; type: functional; how it was run: as §1
[24] = test system: Rattus norvegicus; experiment: Antihyperlipidemic activity in po dosed Charles-Foster rat assessed as reversal of triton-induced increase in plasma triglyceride level after 18 hrs; type: functional, organism-based; how it was run: as §1

CCc1cc(C(c2c[nH]c3ccc(OC)cc23)c2c[nH]c3ccc(OC)cc23)cc2cc(C(=O)c3ccc(OC)cc3)oc12
Activity [1]: 146.88 mg/dL | Activity [2]: -29% | Activity [3]: Active | Activity [4]: 15.58 nmol/h/mL | inhibition [5]: 32% | Activity [6]: Active | Activity [7]: -28% | Activity [8]: Active | Activity [9]: 18% | Activity [10]: 155.59 mg/dL | Activity [11]: Dose-dependent effect | Activity [12]: Dose-dependent effect | Activity [13]: -29% | Activity [14]: -30% | Activity [15]: -20% | Activity [16]: -28% | inhibition [17]: 27% | Activity [18]: Active | Activity [19]: -29% | Activity [20]: -20% | Activity [21]: -22% | inhibition [22]: 31% | Activity [23]: 132.63 mg/dL | Activity [24]: Dose-dependent effect

COc1ccc(C(=O)c2cc3cc(C(c4c[nH]c5ccc(OC)cc45)c4c[nH]c5ccc(OC)cc45)cc(C)c3o2)cc1
Activity [1]: 159.29 mg/dL | Activity [2]: -25% | Activity [3]: Active | Activity [4]: 15.32 nmol/h/mL | inhibition [5]: 31% | Activity [6]: Active | Activity [7]: -23% | Activity [8]: Active | Activity [9]: 16% | Activity [10]: 164.24 mg/dL | Activity [13]: -23% | Activity [14]: -25% | Activity [15]: -17% | Activity [16]: -24% | inhibition [17]: 30% | Activity [18]: Active | Activity [19]: -24% | Activity [20]: -16% | Activity [21]: -15% | inhibition [22]: 33% | Activity [23]: 141.84 mg/dL

COc1ccc(C(=O)c2cc3cc(C(c4c[nH]c5ccc(OC)cc45)c4c[nH]c5ccc(OC)cc45)cc(C(C)(C)C)c3o2)cc1
Activity [1]: 159.29 mg/dL | Activity [2]: -27% | Activity [3]: Active | Activity [4]: 15.45 nmol/h/mL | Activity [6]: Active | Activity [7]: -24% | Activity [8]: Active | Activity [9]: 17% | Activity [10]: 166.4 mg/dL | Activity [13]: -23% | Activity [14]: -24% | Activity [15]: -20% | Activity [16]: -23% | Activity [18]: Active | Activity [19]: -23% | Activity [20]: -21% | Activity [21]: -20% | Activity [23]: 139.99 mg/dL

Oc1ncnc2[nH]ncc12
inhibition [22]: 51%

CCCc1cc(C(c2c[nH]c3ccc(OC)cc23)c2c[nH]c3ccc(OC)cc23)cc2cc(C(=O)c3ccc(OC)cc3)oc12
Activity [1]: 159.29 mg/dL | Activity [2]: -24% | Activity [3]: Active | Activity [4]: 15.32 nmol/h/mL | Activity [6]: Active | Activity [7]: -24% | Activity [8]: Active | Activity [9]: 16% | Activity [10]: 166.4 mg/dL | Activity [13]: -23% | Activity [14]: -24% | Activity [15]: -18% | Activity [16]: -23% | Activity [18]: Active | Activity [19]: -26% | Activity [20]: -16% | Activity [21]: -17% | Activity [23]: 139.99 mg/dL
